The source of these data is ChEMBL document CHEMBL1212853, “New chloro,fluorobenzylindole derivatives as integrase strand-transfer inhibitors (INSTIs) and their mode of action” (Bioorg Med Chem, 2010).

Each structure is given as a SMILES string. Bounds are passed on as bounds.

For data set [1], the system named is Human immunodeficiency virus 1. Briefly: Antiviral activity against HIV1 infected in human MT4 cells assessed as inhibition of virus-induced cytopathic effect. The data set is classed as functional, organism-based. As to conditions: Human immunodeficiency virus 1, MT4. In short, it runs like this: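 MT-4/MTT assay: MT-4 cells were infected with 100–300 CCID50 of an HIV-1 IIIB stock, titrated on MT-4 cells, in the presence of fivefold serial compound dilutions. Cell protection from virus-induced cytopathic effect was read spectrophotometrically as MTT reduction to formazan by viable cells. EC50 is the concentration giving 50% protection. Averages ± SD.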
(Damage to the host cells serves as the signal in cytopathic effect assays.)

In a further data set the test system is MT4. Briefly: Cytotoxicity against human MT4 cells by MTT assay. The data set is classed as cell-based. In short, it runs like this: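 Run in parallel with the antiviral MT-4/MTT assay, using fivefold serial compound dilutions. Viability was read spectrophotometrically as MTT reduction to formazan by mitochondrial dehydrogenase. CC50 is the concentration reducing MT-4 viability by 50%. Averages ± SD.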
(In general: Tetrazolium dyes change colour on reduction, which living cells bring about.)

Data set [2] addresses T1, Human immunodeficiency virus type 1 integrase (Human immunodeficiency virus 1, UniProt Q7ZJM1).
The nature of data set [3]: Selectivity index, ratio of CC50 for human MT4 cells to EC50 for HIV1 cells. The data set is classed as toxicity, cell-based. The settings on record: read-out: Selectivity Index. In outline: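 MT-4/MTT assay in human MT-4 lymphocytes. Cells were infected with 100–300 CCID50 of HIV-1 strain IIIB, titrated on MT-4 cells, in the presence of fivefold serial compound dilutions. Viability was read spectrophotometrically as MTT reduced to formazan. EC50 is 50% protection against virus-induced cytopathic effect; CC50 was determined in parallel. SI is calculated as CC50/EC50.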

For data set [4], the target named is T1, Human immunodeficiency virus type 1 integrase. This is another data set of the same source.

T1 sequence (Q7ZJM1 whole entry): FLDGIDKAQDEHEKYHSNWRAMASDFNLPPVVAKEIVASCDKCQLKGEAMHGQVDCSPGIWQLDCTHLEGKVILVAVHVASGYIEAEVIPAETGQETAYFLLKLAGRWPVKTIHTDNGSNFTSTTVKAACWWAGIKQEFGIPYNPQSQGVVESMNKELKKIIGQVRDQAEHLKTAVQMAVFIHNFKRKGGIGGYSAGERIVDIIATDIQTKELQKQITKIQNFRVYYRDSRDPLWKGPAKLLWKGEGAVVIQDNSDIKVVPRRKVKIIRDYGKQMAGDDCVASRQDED

As for `COc1cccc2c1c(C(=O)/C=C(\O)C(=O)O)cn2Cc1cccc(Cl)c1F`, the half-maximal effective concentration (EC50) in data set [1] was 0.43 µM; in the data set on MT4, 15 µM. Also, the IC50 in data set [2] was found to be 0.03 µM; in data set [4] it was 0.74 µM. The selectivity ratio in data set [3] is 35.

As for `COc1cccc2c1c(C(=O)/C=C(\O)C(=O)O)cn2Cc1ccc(F)cc1`, the EC50 in the data set on MT4 came to 41.1 µM. Besides, in data set [3], the selectivity ratio is 70.

`CCOC(=O)/C(O)=C/C(=O)c1cn(Cc2cccc(Cl)c2F)c2cccc(OC)c12`: the EC50 in data set [1] stood at 2.31 µM; with MT4, 46.9 µM. For the same compound, the figures for the half-maximal inhibitory concentration (IC50) in data set [2] and in data set [4] were 0.74 µM and 1.37 µM, respectively. In data set [3], the selectivity ratio was determined as 20.

Consider `CCOC(=O)/C(O)=C/C(=O)c1cn(Cc2cc(F)cc(Cl)c2)c2cccc(OC)c12`, for which the EC50 in data set [1] came to 4.27 µM; in the data set on MT4 it was 58.2 µM. Moreover, the values for the concentration for half-maximal inhibition (IC50) in data set [2] and in data set [4] were 3.17 µM and 1.3 µM, respectively. Moreover, the selectivity ratio in data set [3] came out at 14.

Turning to `COc1cccc2c1c(C(=O)/C=C(\O)C(=O)O)cn2Cc1ccc(Cl)cc1`, the values for the EC50 (in data set [1]; in the data set on MT4) were 20.6 µM and 33.5 µM, respectively. Also, the values for the IC50 in data set [2] and in data set [4] were 0.59 µM and 1.02 µM, respectively. For the same compound, the selectivity ratio in data set [3] turned out to be 2.

As to `CCOC(=O)/C(O)=C/C(=O)c1cn(Cc2cc(F)ccc2Cl)c2cccc(OC)c12`, the EC50 in data set [1] is 16.4 µM; in the data set on MT4 it was 39.6 µM. Further, the results for the IC50 in data set [2] and in data set [4] were 2.94 µM and 2.7 µM, respectively. Besides, in data set [3], the selectivity ratio is 3.

Regarding `COc1cccc2c1c(C(=O)/C=C(\O)C(=O)O)cn2Cc1ccccc1Cl`, the EC50 in data set [1] turned out to be 0.42 µM; in the data set with MT4, 27 µM. In addition, the IC50 worked out at 0.52 µM in data set [2] and 0.71 µM in data set [4]. Besides, in data set [3], the selectivity ratio came to 64.

For `COc1cccc2c1c(C(=O)/C=C(\O)C(=O)O)cn2Cc1cc(F)cc(Cl)c1`, the values for the EC50 (in data set [1]; in the data set on MT4) were 0.52 µM and 32.1 µM, respectively. The values for the IC50 in data set [2] and in data set [4] were 0.25 µM and 0.24 µM, respectively. Further, in data set [3], the selectivity ratio amounted to 62.

With `CCOC(=O)/C(O)=C/C(=O)c1cn(Cc2c(F)cccc2Cl)c2cccc(OC)c12`, the EC50 in data set [1] was 4.66 µM; in the data set on MT4 it was 25.4 µM. For the same compound, the values for the IC50 in data set [2] and in data set [4] were 1.2 µM and 2.86 µM, respectively. Also, the selectivity ratio in data set [3] is 5.

For the compound `COc1cccc2c1c(C(=O)/C=C(\O)C(=O)O)cn2Cc1ccc(Cl)cc1F`, the EC50 was over 22.5 µM in data set [1] and 23 µM in the data set on MT4. For the same compound, the results for the IC50 in data set [2] and in data set [4] were 5.52 µM and 2.53 µM, respectively. In data set [3], the selectivity ratio is under 1.

As for `COc1cccc2c1c(C(=O)/C=C(\O)C(=O)O)cn2Cc1c(F)cccc1Cl`, the EC50 in data set [1] came to 0.56 µM; in the data set with MT4, 62 µM. For the same compound, the half-maximal inhibitory concentration (IC50) in data set [2] stood at 0.13 µM; in data set [4], 0.53 µM. For the same compound, the selectivity ratio in data set [3] came out at 111.

On to `COc1cccc2c1c(C(=O)/C=C(\O)C(=O)O)cn2Cc1cccc(F)c1Cl`, for which the results for the concentration giving a half-maximal response (EC50) (in data set [1]; in the data set with MT4) were 0.36 µM and 6.5 µM, respectively. The IC50 stood at 12.7 µM in data set [2] and 5.24 µM in data set [4]. The selectivity ratio in data set [3] was 18.

On to `COc1cc2c(cc1Cc1cccc(Cl)c1F)c(=O)c(C(=O)O)cn2[C@H](CO)C(C)C`, for which, in the data set on MT4, the EC50 is 2.12 µM.

With `Cc1nnc(C(=O)NC(C)(C)c2nc(C(=O)NCc3ccc(F)cc3)c(O)c(=O)n2C)o1`, in the data set with MT4, the EC50 is over 18 µM.

On to `CCOC(=O)/C(O)=C/C(=O)c1cn(Cc2ccc(F)cc2Cl)c2cccc(OC)c12`, for which the EC50 in data set [1] turned out to be 4.06 µM; with MT4, 51.4 µM. Also, the figures for the half-inhibitory concentration (IC50) in data set [2] and in data set [4] were 2.56 µM and 1.74 µM, respectively. In addition, the selectivity ratio in data set [3] was 13.

As to `COc1cccc2c1c(C(=O)/C=C(\O)C(=O)O)cn2Cc1cc(F)ccc1Cl`, the EC50 in data set [1] was determined as 3.3 µM; in the data set with MT4, 26.3 µM. Also, the IC50 in data set [2] was determined as 0.27 µM; in data set [4] it was 0.42 µM. In data set [3], the selectivity ratio was 8.

In the case of `COc1cccc2c1c(C(=O)/C=C(\O)C(=O)O)cn2Cc1cc(Cl)ccc1F`, the EC50 in data set [1] was found to be 4.17 µM; with MT4, 10.8 µM. Besides, the IC50 turned out to be 0.09 µM in data set [2] and 0.32 µM in data set [4]. Further, the selectivity ratio in data set [3] was determined as 3.

On to `CCOC(=O)/C(O)=C/C(=O)c1cn(Cc2cc(Cl)ccc2F)c2cccc(OC)c12`, for which the EC50 (in data set [1]; in the data set on MT4) was 18.1 µM each time. Moreover, the IC50 in data set [2] came out at 0.89 µM; in data set [4] it was 1.61 µM. Also, the selectivity ratio in data set [3] was determined as 1.

As for `COc1cccc2c1c(C(=O)/C=C(\O)C(=O)O)cn2Cc1ccc(Cl)c(F)c1`, the EC50 in data set [1] is over 23.3 µM; with MT4 it was 23.3 µM. In addition, the IC50 came out at 4.58 µM in data set [2] and 3.33 µM in data set [4]. In data set [3], the selectivity ratio is under 1.

Turning to `CCOC(=O)/C(O)=C/C(=O)c1cn(Cc2ccc(F)c(Cl)c2)c2cccc(OC)c12`, the EC50 turned out to be 1.87 µM in data set [1] and 49.3 µM in the data set on MT4. Also, the figures for the IC50 in data set [2] and in data set [4] were 0.07 µM and 0.36 µM, respectively. For the same compound, the selectivity ratio in data set [3] was 26.

On to `COc1cccc2c1c(C(=O)/C=C(\O)C(=O)O)cn2Cc1ccc(F)cc1Cl`, for which the EC50 stood at 4.3 µM in data set [1] and 47.2 µM with MT4. Also, the concentration for half-maximal inhibition (IC50) in data set [2] worked out at 0.06 µM; in data set [4], 0.54 µM. Also, the selectivity ratio in data set [3] stood at 11.

`CCOC(=O)/C(O)=C/C(=O)c1cn(Cc2cccc(F)c2Cl)c2cccc(OC)c12`: the values for the EC50 (in data set [1]; in the data set on MT4) were 2.52 µM and 18.5 µM, respectively. The IC50 was found to be 9.2 µM in data set [2] and 1.39 µM in data set [4]. For the same compound, in data set [3], the selectivity ratio was determined as 7.

For `CCOC(=O)/C(O)=C/C(=O)c1cn(Cc2ccc(Cl)c(F)c2)c2cccc(OC)c12`, the EC50 in data set [1] was over 63.7 µM; in the data set on MT4 it was 63.7 µM. Moreover, the IC50 in data set [2] is 20.4 µM; in data set [4], 5.05 µM. Further, the selectivity ratio in data set [3] was under 1.

In the case of `CCOC(=O)/C(O)=C/C(=O)c1cn(Cc2ccc(Cl)cc2F)c2cccc(OC)c12`, the values for the EC50 (in data set [1]; with MT4) were over 17 µM and 17 µM, respectively. Moreover, the values for the IC50 in data set [2] and in data set [4] were 3.32 µM and 1.15 µM, respectively. Besides, the selectivity ratio in data set [3] is under 1.

`COc1cccc2c1c(C(=O)/C=C(\O)C(=O)O)cn2Cc1cccc(Cl)c1`: the figures for the EC50 (in data set [1]; in the data set with MT4) were 0.64 µM and 30.2 µM, respectively. Also, the IC50 in data set [2] was determined as 0.03 µM; in data set [4], 0.13 µM. The selectivity ratio in data set [3] is 47.

Regarding `CCOC(=O)/C(O)=C/C(=O)c1cn(Cc2ccccc2Cl)c2cccc(OC)c12`, the EC50 in data set [1] stood at 2.51 µM; in the data set with MT4, 34.5 µM. Moreover, the results for the IC50 in data set [2] and in data set [4] were 0.73 µM and 13.1 µM, respectively. In data set [3], the selectivity ratio was 14.

Regarding `CCOC(=O)/C(O)=C/C(=O)c1cn(Cc2cccc(Cl)c2)c2cccc(OC)c12`, the EC50 worked out at 3.25 µM in data set [1] and 52.9 µM in the data set with MT4. The IC50 in data set [2] stood at 2.89 µM; in data set [4] it was 4.78 µM. Moreover, the selectivity ratio in data set [3] is 17.

Take `COc1cccc2c1c(C(=O)/C=C(\O)C(=O)O)cn2Cc1ccc(F)c(Cl)c1`: the results for the EC50 (in data set [1]; with MT4) were 0.43 µM and 31.7 µM, respectively. The IC50 in data set [2] stood at 0.12 µM; in data set [4] it was 0.04 µM. Moreover, the selectivity ratio in data set [3] was determined as 74.

As for `CCOC(=O)/C(O)=C/C(=O)c1cn(Cc2ccc(Cl)cc2)c2cccc(OC)c12`, the EC50 (in data set [1]; in the data set with MT4) was 41.3 µM in each case. Besides, the IC50 in data set [2] is 8.26 µM; in data set [4] it was 5.78 µM. For the same compound, the selectivity ratio in data set [3] is 1.

The term EC50 denotes the concentration that produces a half-maximal response. Usually IC50 stands for the concentration that inhibits the measured activity by half.
